The term AUC denotes the area under the concentration-time curve, a measure of exposure. The term kinetic solubility denotes the concentration staying in solution when a stock, usually in DMSO, is diluted into the medium. What is called Cmax is the highest concentration seen after dosing. A word on the pKi: it is −log10 of the Ki, conventionally taken in molar units. Broadly, the Tmax is the time from dosing to the highest level. In general, AUC(0-t) refers to the area under the concentration-time curve up to a stated or last time point. Usually pIC50 stands for −log10 of the IC50, conventionally taken in molar units. Broadly, the solubility (thermodynamic) is solubility found after equilibrating the solid with the medium. One may read the inhibition in vivo as the relative decrease from the control value, in per cent.

We go through 11 compounds from ChEMBL document CHEMBL1268933, “Discovery of a vorapaxar analog with increased aqueous solubility” (Bioorg Med Chem Lett, 2010).

Molecules are shown by their SMILES. pIC50, pKi: −log10 of the molar value. ≈ marks a conversion by molar mass, not a printed value. Calls of active or inactive are those of the source. The rule behind the calls is not given here.

The nature of data set [1]: AUC in rat. The class given is ADME, organism-based. To be noted: plasma. Summed up: (§1)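 High-throughput format rat pharmacokinetic screen; plasma AUC and Cmax determined.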
Data set [2] can be described thus: Kinetic solubility of the compound. The class given is physicochemical. Summed up: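 Kinetic solubility: DMSO serial dilutions added to 10 mM phosphate buffer pH 7.4, equilibrated 30 min at room temperature; precipitate detected by nephelometry; solubility taken as highest concentration not scattering light.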
The nature of data set [3]: Cmax in rat. The class given is ADME, organism-based. To be noted: in vivo. In outline:
as §1

Data set [4] concerns the target T1, Proteinase-activated receptor 1 (Homo sapiens, UniProt P25116).
T1 sequence (P25116 whole entry): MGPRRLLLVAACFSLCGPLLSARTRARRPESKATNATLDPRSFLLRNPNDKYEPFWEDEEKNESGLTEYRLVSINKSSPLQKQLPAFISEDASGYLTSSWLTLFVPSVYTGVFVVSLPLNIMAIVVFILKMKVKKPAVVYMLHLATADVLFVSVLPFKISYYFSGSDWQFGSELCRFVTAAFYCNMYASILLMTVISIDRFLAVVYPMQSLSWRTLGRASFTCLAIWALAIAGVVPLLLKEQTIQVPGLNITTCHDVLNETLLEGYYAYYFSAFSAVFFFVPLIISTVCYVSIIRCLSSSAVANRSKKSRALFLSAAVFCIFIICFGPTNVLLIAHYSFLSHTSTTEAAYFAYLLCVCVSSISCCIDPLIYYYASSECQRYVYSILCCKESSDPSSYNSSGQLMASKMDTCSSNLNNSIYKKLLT
The data set is described as follows: Displacement of high affinity TRAP form human platelet PAR1. Summed up:
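Radioligand binding using human platelet membranes as PAR-1 source and tritiated haTRAP as radioligand; run in duplicate, compounds of high interest repeated n≥5 (SD 20%); Ki reported.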

Data set [5] in a line: Permeability across human Caco-2 cell membrane. The class given is ADME, cell-based. To be noted: read-out: permeability. Background: Passage across Caco-2 layers is used to estimate intestinal permeability.
The test system of data set [6] is Platelet. Briefly: Ex-vivo inhibition of PAR1-mediated aggregation of high affinity TRAP-stimulated cynomolgus monkey platelet at 0.1 mg/kg, po administered as single dose measured up to 6 hrs. Set-up: dose 0.1 mg/kg. To be noted: Macaca fascicularis. The class given is functional, organism-based. In outline:
(§2)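 Cynomolgus monkeys (n = 3) given single oral dose of 0.1 or 0.3 mg/kg; ex vivo haTRAP-induced platelet aggregation measured at time points out to 24 h.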

The nature of data set [7]: Tmax in monkey at 1 mg/kg, po. The class given is ADME, organism-based, Macaca mulatta. Set-up: dose 1 mg/kg, route oral. To be noted: rhesus monkey, in vivo.
Data set [8] can be described thus: Cmax in monkey at 0.1 mg/kg, po. The class given is ADME, organism-based, Macaca mulatta. Details: dose 0.1 mg/kg, route oral. To be noted: rhesus monkey, in vivo.
Data set [9] is described as follows: AUC (0 to 24 hrs) in monkey at 0.1 mg/kg, po. To be noted: rhesus monkey, plasma. The class given is ADME, organism-based, Macaca mulatta. Details: time < 24 hr, dose 0.1 mg/kg, route oral.
The next data set deals with Cytochrome P450 2D6 (Homo sapiens, UniProt P10635). Briefly: Inhibition of CYP2D6. The class given is ADME. In outline:
(§3)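 CYP3A4, CYP2D6, CYP2C9 and CYP2C19 inhibition tested under both co-incubation and pre-incubation conditions; IC50 determined.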

A further data set has as its target Cytochrome P450 3A4 (Homo sapiens, UniProt P08684). Briefly: Inhibition of CYP3A4. The class given is ADME. Summed up: as §3
In another data set the target is Cytochrome P450 2C9 (Homo sapiens, UniProt P11712). The data set is described as follows: Inhibition of CYP2C9. The class given is ADME. Summed up: as §3
Sequence of Cytochrome P450 2C9 (P11712 whole entry): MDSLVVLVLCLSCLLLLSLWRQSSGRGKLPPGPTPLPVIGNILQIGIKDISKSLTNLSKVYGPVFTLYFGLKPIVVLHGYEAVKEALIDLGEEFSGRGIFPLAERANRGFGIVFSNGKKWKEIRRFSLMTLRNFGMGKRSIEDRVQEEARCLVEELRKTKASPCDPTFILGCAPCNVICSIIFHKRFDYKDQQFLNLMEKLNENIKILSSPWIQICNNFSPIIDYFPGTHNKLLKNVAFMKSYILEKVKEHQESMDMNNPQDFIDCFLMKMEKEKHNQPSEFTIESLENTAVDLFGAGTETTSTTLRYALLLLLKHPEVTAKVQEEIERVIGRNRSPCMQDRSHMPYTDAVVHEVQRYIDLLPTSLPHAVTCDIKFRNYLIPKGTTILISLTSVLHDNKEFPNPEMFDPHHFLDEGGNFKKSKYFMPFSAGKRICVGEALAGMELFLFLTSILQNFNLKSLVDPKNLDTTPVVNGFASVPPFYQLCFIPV
The next data set concerns the target Cytochrome P450 2C19 (Homo sapiens, UniProt P33261). The data set is described as follows: Inhibition of CYP2C19. The class given is ADME. In outline:
as §3

Data set [10] can be described thus: Equilibrium solubility of the compound after 24 hrs. The class given is physicochemical.
Data set [11] deals with Platelet. Briefly: Ex-vivo inhibition of PAR1-mediated aggregation of high affinity TRAP-stimulated cynomolgus monkey platelet at 0.1 mg/kg, po administered as single dose measured after 24 hrs. To be noted: Macaca fascicularis. The class given is functional. In outline:
as §2

The target in data set [12] is T2, PXR (nuclear receptor subfamily 1 group I member 2) (Homo sapiens, UniProt O75469).
T2 sequence (O75469 whole entry): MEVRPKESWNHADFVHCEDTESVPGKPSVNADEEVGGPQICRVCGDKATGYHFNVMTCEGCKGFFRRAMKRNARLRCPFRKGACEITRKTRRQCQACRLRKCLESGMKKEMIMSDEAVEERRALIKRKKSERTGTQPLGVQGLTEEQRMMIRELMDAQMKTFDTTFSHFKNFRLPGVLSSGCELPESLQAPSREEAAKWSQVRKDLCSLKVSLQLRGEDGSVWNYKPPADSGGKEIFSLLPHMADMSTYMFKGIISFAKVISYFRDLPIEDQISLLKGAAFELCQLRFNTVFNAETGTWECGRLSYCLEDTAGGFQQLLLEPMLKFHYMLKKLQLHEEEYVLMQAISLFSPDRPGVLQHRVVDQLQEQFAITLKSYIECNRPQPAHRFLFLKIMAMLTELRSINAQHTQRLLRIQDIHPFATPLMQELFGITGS
Briefly: Induction of human PXR at 10 uM.

In the next data set the test system is Rhesus monkey. Briefly: Antithrombotic activity in monkey Folts model. The class given is functional, organism-based. To be noted: Macaca mulatta. Summed up: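 Folts thrombosis model in anesthetized monkeys; escalating doses given intravenously in sequence to the same animal, alone or with ADP antagonist cangrelor; inhibition of cyclic flow reductions monitored.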

Data set [13] is described as follows: Tmax in monkey at 0.1 mg/kg, po. The class given is ADME, organism-based, Macaca mulatta. Details: dose 0.1 mg/kg, route oral. To be noted: rhesus monkey, in vivo.
Data set [14] in a line: AUC (0 to 24 hrs) in monkey at 1 mg/kg, po. The class given is ADME, organism-based, Macaca mulatta. Set-up: time < 24 hr, dose 1 mg/kg, route oral. To be noted: rhesus monkey, plasma.
The test system of data set [15] is Platelet. The data set is described as follows: Ex-vivo inhibition of PAR1-mediated aggregation of high affinity TRAP-stimulated cynomolgus monkey platelet at 0.3 mg/kg, po administered as single dose measured after 24 hrs. The class given is functional, organism-based. Set-up: dose 0.3 mg/kg. To be noted: Macaca fascicularis. In outline:
as §2

A short description of data set [16]: Cmax in monkey at 1 mg/kg, po. The class given is ADME, organism-based, Macaca mulatta. Details: dose 1 mg/kg, route oral. To be noted: rhesus monkey, in vivo.

Sequence of Cytochrome P450 2D6 (P10635 whole entry): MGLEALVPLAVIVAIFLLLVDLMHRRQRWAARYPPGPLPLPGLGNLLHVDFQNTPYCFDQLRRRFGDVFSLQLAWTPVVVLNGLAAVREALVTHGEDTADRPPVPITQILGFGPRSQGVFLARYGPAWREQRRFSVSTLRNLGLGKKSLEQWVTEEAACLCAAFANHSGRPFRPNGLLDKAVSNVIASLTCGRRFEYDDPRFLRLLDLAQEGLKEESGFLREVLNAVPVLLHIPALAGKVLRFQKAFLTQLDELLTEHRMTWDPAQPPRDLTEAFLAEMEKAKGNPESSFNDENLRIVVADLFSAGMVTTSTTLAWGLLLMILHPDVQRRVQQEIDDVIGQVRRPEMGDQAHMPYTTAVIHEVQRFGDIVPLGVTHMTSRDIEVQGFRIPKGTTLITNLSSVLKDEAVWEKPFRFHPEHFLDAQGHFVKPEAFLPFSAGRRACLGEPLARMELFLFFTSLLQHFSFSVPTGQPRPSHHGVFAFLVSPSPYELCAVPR
Sequence of Cytochrome P450 3A4 (P08684 whole entry): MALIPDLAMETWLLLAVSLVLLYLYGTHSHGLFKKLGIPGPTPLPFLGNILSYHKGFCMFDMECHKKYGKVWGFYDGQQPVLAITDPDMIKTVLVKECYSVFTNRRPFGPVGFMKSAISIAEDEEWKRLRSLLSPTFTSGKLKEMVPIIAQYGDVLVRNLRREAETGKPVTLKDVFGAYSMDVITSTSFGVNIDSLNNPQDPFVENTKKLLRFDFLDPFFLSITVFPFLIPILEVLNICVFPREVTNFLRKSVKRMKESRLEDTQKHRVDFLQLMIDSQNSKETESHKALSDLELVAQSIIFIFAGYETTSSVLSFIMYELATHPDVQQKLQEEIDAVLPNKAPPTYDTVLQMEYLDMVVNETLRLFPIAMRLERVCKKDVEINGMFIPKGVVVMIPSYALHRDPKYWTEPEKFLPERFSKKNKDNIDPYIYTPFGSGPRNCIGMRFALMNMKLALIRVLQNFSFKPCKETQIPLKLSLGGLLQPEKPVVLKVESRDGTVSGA
Sequence of Cytochrome P450 2C19 (P33261 whole entry): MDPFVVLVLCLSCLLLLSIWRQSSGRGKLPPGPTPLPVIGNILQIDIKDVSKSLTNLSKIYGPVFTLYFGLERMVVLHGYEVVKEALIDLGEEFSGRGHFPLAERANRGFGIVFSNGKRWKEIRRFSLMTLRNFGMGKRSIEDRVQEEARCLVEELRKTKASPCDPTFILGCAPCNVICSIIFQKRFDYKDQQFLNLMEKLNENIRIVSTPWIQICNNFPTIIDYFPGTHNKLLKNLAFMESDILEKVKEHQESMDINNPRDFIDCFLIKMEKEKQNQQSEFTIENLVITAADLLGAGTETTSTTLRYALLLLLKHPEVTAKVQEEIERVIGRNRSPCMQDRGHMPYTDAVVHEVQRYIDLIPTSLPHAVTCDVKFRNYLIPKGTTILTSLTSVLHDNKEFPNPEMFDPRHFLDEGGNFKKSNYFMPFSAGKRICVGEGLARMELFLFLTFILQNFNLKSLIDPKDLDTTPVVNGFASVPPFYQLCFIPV

In data set [1], `CCOC(=O)N[C@@H]1CC[C@@H]2[C@@H](C1)C[C@H]1C(=O)O[C@H](C)[C@H]1[C@H]2/C=C/c1ccc(-c2ccccc2C#N)cn1` gave an AUC of 5220 ng·h/mL. In data set [2], this compound gave a kinetic solubility of 12 µM (≈ 6 µg/mL). This compound also had a Cmax in data set [3] of 1570 ng/mL. For the same compound, the pKi in data set [4] is 7.82.

Take `CCOC(=O)N[C@@H]1CC[C@@H]2[C@@H](C1)C[C@H]1C(=O)O[C@H](C)[C@H]1[C@H]2/C=C/c1ccc(-c2ccoc2)cn1`: in data set [2], the solubility (kinetic) came to 12 µM (≈ 5.57 µg/mL). The compound also gave a pKi in data set [4] of 7.21.

Take `CCOC(=O)N[C@@H]1CC[C@@H]2[C@@H](C1)C[C@H]1C(=O)O[C@H](C)[C@H]1[C@H]2/C=C/c1ccc(-c2ccncc2)cn1`: the negative logarithm of the Ki (pKi) in data set [4] is 6.60.

For the compound `CCOC(=O)N[C@@H]1CC[C@@H]2[C@@H](C1)C[C@H]1C(=O)O[C@H](C)[C@H]1[C@H]2/C=C/c1ccc(-c2nccs2)cn1`, in data set [4], the pKi is 7.12.

Turning to `CCOC(=O)N[C@@H]1CC[C@@H]2[C@@H](C1)C[C@H]1C(=O)O[C@H](C)[C@H]1[C@H]2/C=C/c1ccc(-c2ccccn2)cn1`, the Papp in [5] was 28.3 ×10⁻⁶ cm/s. The inhibition result in the data set on Platelet [6] and with Platelet [15] was “Active” throughout. The compound further displayed an exposure (AUC) in data set [1] of 10100 ng·h/mL. Moreover, the Tmax stood at 30 min in data set [7] and 60 min in [13]. Also, the peak concentration (Cmax) in data set [8] amounted to 16 ng/mL; in data set [3], 3070 ng/mL; in data set [16], 236 ng/mL. Also, the AUC(0-t) at 24 h was 50 ng·h/mL in [9] and 2520 ng·h/mL in data set [14]. Further, the pIC50 at Cytochrome P450 2D6, against Cytochrome P450 3A4, at Cytochrome P450 2C9 and against Cytochrome P450 2C19 was less than 4.52 in each case. In data set [10], this compound displayed a solubility (thermodynamic) at 24 h of 67 µM (≈ 31.9 µg/mL). In the data set on Platelet [11], this compound came in with an inhibition in vivo at 0.1 mg/kg of 70%. In data set [2], this compound showed a solubility (kinetic) of 75 µM (≈ 35.7 µg/mL). Further, the induction at 10 µM in data set [12] is 0.13%. Further, the Activity result in the data set with Rhesus monkey was “Dose-dependent effect”. This compound also showed a negative logarithm of the Ki (pKi) in data set [4] of 7.72.

As to `CCOC(=O)N[C@@H]1CC[C@@H]2[C@@H](C1)C[C@H]1C(=O)O[C@H](C)[C@H]1[C@H]2/C=C/c1ccc(-c2cccc(F)c2)cn1` [VORAPAXAR], in data set [1], the AUC came to 3060 ng·h/mL. In addition, the solubility (thermodynamic) at 24 h in data set [10] is 2.8 µM (≈ 1.38 µg/mL). This compound displayed a kinetic solubility in [2] of less than 5 µM. In data set [3], this compound showed a Cmax of 974 ng/mL. The compound also had a pKi in data set [4] of 8.10.

In turn, `CCOC(=O)N[C@@H]1CC[C@@H]2[C@@H](C1)C[C@H]1C(=O)O[C@H](C)[C@H]1[C@H]2/C=C/c1ccc(-c2cncnc2)cn1` gave a pKi in data set [4] of 6.47.

As for `CCOC(=O)N[C@@H]1CC[C@@H]2[C@@H](C1)C[C@H]1C(=O)O[C@H](C)[C@H]1[C@H]2/C=C/c1ccc(-c2cccc(OC)c2)cn1`, in [1], the AUC came to 319 ng·h/mL. For the same compound, the kinetic solubility in data set [2] is less than 5 µM. Further, the concentration in [3] peaked (Cmax) at 368 ng/mL. In addition, in data set [4], the pKi is 7.92.

For `CCOC(=O)N[C@@H]1CC[C@@H]2[C@@H](C1)C[C@H]1C(=O)O[C@H](C)[C@H]1[C@H]2/C=C/c1ccc(-c2cccnc2)cn1`, the pKi in [4] is 6.62.

The compound `CCOC(=O)N[C@@H]1CC[C@@H]2[C@@H](C1)C[C@H]1C(=O)O[C@H](C)[C@H]1[C@H]2/C=C/c1ccc(-c2cc(C)ccn2)cn1` showed a pKi in [4] of 6.84.

In [4], `CCOC(=O)N[C@@H]1CC[C@@H]2[C@@H](C1)C[C@H]1C(=O)O[C@H](C)[C@H]1[C@H]2/C=C/c1ccc(-c2ccc(C)cn2)cn1` gave a negative logarithm of the Ki (pKi) of 7.38.
